# Test results published in article PMC5826595 (Chemistry (Weinheim an der Bergstrasse, Germany), 2017).
# Like-named read-outs stand apart in the source and are kept apart here.
# Tests used:
# [1] = molecular target: preformed Aβ40 aggregates (Homo sapiens, UniProt P05067); assay type: biochemical; conditions: metal-free and metal-treated conditions
# [2] = TEAC assay in EtOH; assay type: biochemical; conditions: relative to Trolox
# Method in brief: (§1)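 Radical scavenging was measured by the test compound's quenching of pre-formed ABTS cation radicals (ABTS•⁺). The read-out was absorbance on a microplate reader, and capacity was expressed as Trolox equivalents.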
# [3] = TEAC assay in M17 cell lysates; assay type: biochemical; conditions: relative to Trolox
# Method in brief: as §1
# [4] = molecular target: T1, metal-free Aβ40 monomer (Homo sapiens, UniProt P05067); experiment: 2D SOFAST-HMQC NMR with metal-free monomeric Aβ40; assay type: binding; conditions: [Aβ40] 80 μM; compound 800 μM (10 equiv); pH 7.4; 10 °C
# T1 sequence (P05067 672-711 limits assumed): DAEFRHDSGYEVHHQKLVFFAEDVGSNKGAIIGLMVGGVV
# Method in brief: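 Uniformly ¹⁵N-labeled monomeric Aβ40 (80 μM) with test compound at 0 or 800 μM in 20 mM phosphate buffer, pH 7.4, 50 mM NaCl, 7 % (v/v) D₂O, at 10 °C. 2D ¹H–¹⁵N SOFAST-HMQC spectra were recorded at 900 MHz with a cryogenic probe. Per-residue chemical shift perturbations were plotted against the average CSP with standard deviation; unresolved residues were excluded.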
# [5] = molecular target: Aβ42 (Homo sapiens, UniProt P05067); assay type: biochemical; conditions: inhibition experiment; vs compound-free and L2-b1-treated conditions
# Sequence of Aβ42 (P05067 672-713 limits assumed): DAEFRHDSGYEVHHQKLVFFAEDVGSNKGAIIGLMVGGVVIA
# Method in brief: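 Aβ42 (25 μM) was incubated with test compound (50 μM), either metal-free or with CuCl2 or ZnCl2 (25 μM). Cu samples were at pH 6.6; metal-free and Zn samples at pH 7.4. Incubation was at 37 °C with constant agitation. Size distribution was read by gel/Western blot with anti-Aβ antibody 6E10, and morphology by TEM of the same samples.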
# [6] = test system: SK-N-BE(2)-M17 (M17) cells; experiment: Viability of cells treated with metal-free Aβ or metal–Aβ followed by compound; assay type: cell-based, human; conditions: [Aβ] 10 μM, [CuCl2 or ZnCl2] 10 μM, [L2-b2] 20 μM, MTT
# Method in brief: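 SK-N-BE(2)-M17 neuroblastoma cells were first exposed to metal-free Aβ40 or Aβ42, or to Aβ premixed with CuCl2 or ZnCl2. Test compound was added afterwards. Viability was measured by MTT absorbance on a microplate reader and expressed as % of cells given DMSO only (0–1 %, v/v).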
# [7] = molecular target: T2, metal-free Aβ40 (Homo sapiens, UniProt P05067); experiment: ESI-MS of metal-free Aβ40 incubated with compound; assay type: binding; conditions: [Aβ40] 10 μM; [L2-b2] 50 μM; pH 7.5; 37 °C; 6 h
# T2 sequence (P05067 672-711 limits assumed): as the sequence (P05067 672-711 limits assumed) above
# [8] = molecular target: Cu^II–Aβ40 (Homo sapiens, UniProt P05067); experiment: nESI-MS and MS/MS of Aβ40 incubated with Cu^II and compound; assay type: biochemical; conditions: [Aβ40] 20 μM; [CuCl2] 20 μM; [L2-b2] 120 μM; pH 7.5; 37 °C; 30 min
# Sequence of Cu^II–Aβ40 (P05067 672-711 limits assumed): as above
# [9] = molecular target: Aβ40 (Homo sapiens, UniProt P05067); assay type: biochemical; conditions: inhibition experiment; vs compound-free and L2-b1-treated conditions
# Sequence of Aβ40 (P05067 672-711 limits assumed): as above
# [10] = molecular target: preformed Aβ42 aggregates (Homo sapiens, UniProt P05067); assay type: biochemical; conditions: metal-free and metal-treated conditions
# Sequence of preformed Aβ42 aggregates (P05067 672-713 limits assumed): as the sequence (P05067 672-713 limits assumed) above
# [11] = test system: metal-free Aβ and metal–Aβ; conditions: ref 4b,f; cited from earlier work
# [12] = molecular target: T2, metal-free Aβ40; conditions: ref 4b,f; cited from earlier work
# [13] = molecular target: T1, metal-free Aβ40 monomer; conditions: ref 4e; cited from earlier work
# Sequence of preformed Aβ40 aggregates (P05067 672-711 limits assumed): as the sequence (P05067 672-711 limits assumed) above
compound,measurement,setting,value
"c1ccc(CNCc2ccccn2)nc1 [DPA1, bis(pyridin-2-ylmethyl)amine, reference compound]",Disaggregation of preformed Aβ40 aggregates (gel/Western blot),[1],could not detectably disaggregate preformed Aβ40 aggregates
"CN(C)c1ccc(CNCc2ccc(N(C)C)cn2)nc1 [DPA2, 6-((((5-(dimethylamino)pyridin-2-yl)methyl)amino)methyl)-N,N-dimethylpyridin-3-amine]",Disaggregation of preformed Aβ40 aggregates (gel/Western blot),[1],could not detectably disaggregate preformed Aβ40 aggregates
"CN(C)c1ccc(CNc2ccccc2)nc1 [L2-b1, N,N-dimethyl-6-((phenylamino)methyl)pyridin-3-amine]",TEAC value,[2],0.8 ± 0.1
same,TEAC value,[3],0.7 ± 0.1
same,Disaggregation of preformed Aβ40 aggregates (gel/Western blot),[1],could not detectably disaggregate preformed Aβ40 aggregates
same,Interaction with metal-free Aβ40 monomer (CSP),[4],weak interactions with metal-free Aβ
"CN(C)c1ccc(NCc2ccc(N(C)C)cn2)cc1 [L2-b2, N^1-((5-(dimethylamino)pyridin-2-yl)methyl)-N^4,N^4-dimethylbenzene-1,4-diamine]",TEAC value,[2],1.9 ± 0.1
same,Morphology of resultant Aβ42 aggregates (TEM),[5],more amorphous aggregates and/or smaller fibrils
same,Effect on toxicity triggered by metal-free Aβ and metal–Aβ in living cells,[6],possibly alleviate toxicity triggered by metal-free Aβ and metal–Aβ in living cells
same,TEAC value,[3],1.1 ± 0.1
same,Disaggregation of preformed Aβ40 aggregates (gel/Western blot),[1],displayed various-sized peptide aggregates to different degrees
same,Interaction with metal-free Aβ (ESI-MS),[7],forming a covalent adduct of Aβ–cationic imine
same,Mass loss of Aβ40 compared to apo Aβ40 (degraded Aβ),[8],89.1 (± 0.1) Da
same,Morphology of resultant Aβ40 aggregates (TEM),[9],more amorphous aggregates and/or smaller fibrils
same,Interaction with metal-free Aβ40 monomer (CSP),[4],weak interactions with metal-free Aβ
same,Disaggregation of preformed Aβ42 aggregates (gel/Western blot),[10],dismantle preformed metal-free and metal-treated Aβ42 aggregates
"CN(C)c1ccc(NCc2ccccn2)cc1 [L2-b, N^1,N^1-dimethyl-N^4-(pyridin-2-ylmethyl)benzene-1,4-diamine]",Reactivity toward metal-free Aβ and metal–Aβ aggregation pathways,[11],reactivity only for metal–Aβ species
same,Interaction with metal-free Aβ,[12],unable to interact with metal-free Aβ
same,Interaction with metal-free Aβ40 monomer (CSP),[13],weak interactions with metal-free Aβ
"NCc1ccccn1 [PMA1, pyridin-2-yl-methanamine, reference compound]",Disaggregation of preformed Aβ40 aggregates (gel/Western blot),[1],could not detectably disaggregate preformed Aβ40 aggregates
"CN(C)c1ccc(CN)nc1 [PMA2, 6-(aminomethyl)-N,N-dimethylpyridin-3-amine, reference compound]",Disaggregation of preformed Aβ40 aggregates (gel/Western blot),[1],could not detectably disaggregate preformed Aβ40 aggregates
